{
  "source": "ChEMBL document CHEMBL1124639",
  "about": "“Synthesis and in vitro pharmacology of arpromidine and related phenyl(pyridylalkyl)guanidines, a potential new class of positive inotropic drugs” (J Med Chem, 1989)",
  "key": {"[1]": {"target": "Histamine H2 receptor (Cavia porcellus) (UniProt P47747)", "sequence (P47747 whole entry)": "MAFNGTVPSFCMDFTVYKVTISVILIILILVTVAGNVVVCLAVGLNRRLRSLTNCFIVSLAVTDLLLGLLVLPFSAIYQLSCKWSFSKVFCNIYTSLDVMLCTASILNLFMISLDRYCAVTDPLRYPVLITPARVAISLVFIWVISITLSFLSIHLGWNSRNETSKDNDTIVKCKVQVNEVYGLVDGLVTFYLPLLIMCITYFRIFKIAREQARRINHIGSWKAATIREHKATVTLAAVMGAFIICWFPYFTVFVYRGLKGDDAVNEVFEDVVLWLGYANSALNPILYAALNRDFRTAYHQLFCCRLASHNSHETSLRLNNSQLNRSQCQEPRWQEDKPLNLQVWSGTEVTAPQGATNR", "assay": "Histamine H2 receptor agonism relative to histamine on isolated guinea pig right atrium", "format": "functional, tissue-based", "details": "Cardiac atrium", "in_short": "(§1)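 Spontaneously beating isolated guinea pig right atrium with a positive chronotropic read-out. Cumulative concentration-response curves were run against histamine dihydrochloride as the standard. Incubation after each concentration was usually 25 min, adjusted until equilibrium. H2 selectivity was checked with cimetidine (10 µM and 1 µM) and metoprolol (1 µM). Potency relative to histamine = 1 was calculated from mean pD2 values.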"}, "Histamine H1 receptor": {"target": "Histamine H1 receptor (Cavia porcellus, UniProt P31389)", "sequence (P31389 whole entry)": "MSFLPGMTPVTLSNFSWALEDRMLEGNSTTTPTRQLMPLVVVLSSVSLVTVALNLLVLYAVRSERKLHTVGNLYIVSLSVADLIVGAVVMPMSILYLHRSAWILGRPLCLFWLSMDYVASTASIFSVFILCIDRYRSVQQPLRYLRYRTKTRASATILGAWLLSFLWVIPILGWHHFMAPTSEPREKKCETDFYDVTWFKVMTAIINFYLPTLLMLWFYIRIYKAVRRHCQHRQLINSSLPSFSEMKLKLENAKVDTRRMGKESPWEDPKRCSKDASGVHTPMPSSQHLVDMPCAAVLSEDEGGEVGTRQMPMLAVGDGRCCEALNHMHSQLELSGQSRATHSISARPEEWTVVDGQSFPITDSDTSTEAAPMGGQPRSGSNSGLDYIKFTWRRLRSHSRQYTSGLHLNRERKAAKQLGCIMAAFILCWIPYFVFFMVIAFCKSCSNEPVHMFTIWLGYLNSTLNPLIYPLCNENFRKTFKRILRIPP", "assay": "Antagonist activity at histamine H1 receptor against histamine in isolated ileum of guinea pig.", "format": "functional, tissue-based", "details": "read-out: pA2 (converted)", "in_short": "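Isolated guinea pig ileum contracted by histamine, with histamine dihydrochloride as the standard agonist in cumulative dose-response curves. pA2 was derived. For compounds that depressed the histamine maximum at 10 µM, -log KB was taken at 3 µM antagonist from log(DR-1) = log[ant.] - log KB.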"}, "Cavia porcellus [2]": {"species_on_record": "Cavia porcellus", "assay": "Increase in heart rate with maximal inotropic response in isolated perfused guinea pig heart", "format": "functional", "in_short": "(§2)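 Langendorff-perfused isolated guinea pig heart. Compounds were given as a bolus injected into the perfusion stream, with impromidine as reference. Net increases in LV dp/dtmax, heart rate and coronary flow were expressed against impromidine = 100% in a control group (n = 6 each). Relative potency was taken from molar ED50 ratios versus impromidine = 100%.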"}, "[3]": {"target": "Histamine H2 receptor (Cavia porcellus) (UniProt P47747)", "assay": "Histamine H2 receptor agonistic activity (as a measure of agonism) at the isolated right atrium of guinea pig, activity relative to histamine.", "format": "functional, tissue-based", "details": "Cardiac atrium", "in_short": "as §1"}, "[4]": {"target": "Histamine H2 receptor (Cavia porcellus) (UniProt P47747)", "assay": "Intrinsic activity (as a measure of agonism) on electrically stimulated papillary muscle of guinea pig", "format": "functional, tissue-based", "details": "Muscle tissue", "in_short": "(§3)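 Isolated right-ventricular papillary muscle from guinea pig, electrically paced at 1 Hz with 1 ms pulses, in Krebs-Henseleit solution gassed with O2/CO2 95:5 at 32.5 °C. Compounds were tested as hydrohalide salts. Cumulative concentration-response curves of contractile force were run against histamine as the standard agonist. […] relative potency were taken from pD2, with histamine maximum = 1.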"}, "[5]": {"target": "Histamine H2 receptor (Cavia porcellus) (UniProt P47747)", "assay": "Potency relative to histamine calculated from mean pD2 value in guinea pig right atrium.", "format": "functional, tissue-based", "details": "Cardiac atrium", "in_short": "as §1"}, "Cavia porcellus [6]": {"species_on_record": "Cavia porcellus", "assay": "Relative potency with impromidine (100%) in isolated perfused guinea pig heart", "format": "functional", "in_short": "as §2"}, "Cavia porcellus [7]": {"species_on_record": "Cavia porcellus", "assay": "Chronotropic effect assessed from maximal increase in delta LV (dp/dtmax) in isolated perfused guinea pig heart", "format": "functional", "details": "in the assay text read “Inotropic effect” for “Chronotropic effect”", "in_short": "as §2"}, "Cavia porcellus [8]": {"species_on_record": "Cavia porcellus", "assay": "Increase in coronary flow with maximal inotropic response in isolated perfused guinea pig heart", "format": "functional", "parameters": "unit not given beside the values", "in_short": "as §2"}, "[9]": {"target": "Histamine H2 receptor (Cavia porcellus) (UniProt P47747)", "assay": "Agonistic activity relative to histamine on electrically stimulated papillary muscle of guinea pig", "format": "functional, tissue-based", "details": "Muscle tissue", "in_short": "as §3"}},
  "data": [
    {"compound": "N=C(NCCCc1c[nH]cn1)NCCC(c1ccccc1)c1ccccn1", "note": "(stereo not given)", "values": [
      {"measurement": "pD2", "setting": "[1]", "result": 7.39},
      {"measurement": "Kb", "setting": "Histamine H1 receptor", "result": 97.7, "unit": "nM"},
      {"measurement": "Delta heart rate", "setting": "Cavia porcellus [2]", "result": 70},
      {"measurement": "Intrinsic activity", "setting": "[3]", "result": 1},
      {"measurement": "Intrinsic activity", "setting": "[4]", "result": 0.7},
      {"measurement": "Relative potency", "setting": "[5]", "result": 24.5},
      {"measurement": "Relative potency", "setting": "Cavia porcellus [6]", "result": 63},
      {"measurement": "Delta LV", "setting": "Cavia porcellus [7]", "result": 76},
      {"measurement": "Delta coronary flow", "setting": "Cavia porcellus [8]", "result": 121},
      {"measurement": "pD2", "setting": "[9]", "result": 7.37}
    ]}
  ]
}
